Results from ChEMBL document CHEMBL5058577, “EUbOPEN Chemogenomics Library 2 (Multiplex)” (2022).

Test system: Fibroblast
Experiment: Multiplex assay against human fibroblast
Assay type: toxicity, cell-based
Outline: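 Imaging took place on a CQ1 microscope at 37°C and 5% CO2 once compound had been added to live cells stained at seeding with Hoechst33342, BioTracker Green Microtubule Cytoskeleton Dye, MitoTracker Red and Annexin V Alexa Fluor 680. CellPathfinder machine-learning gating classed cells as Hoechst high-intensity objects or normal cells, classed normal cells as having healthy, pyknosed or fragmented nuclei, and classed pyknosed cells as mitotic or apoptotic. Tubulin, mitochondrial-mass and membrane-permeability phenotypes are per cents of the healthy-nucleus cells.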

[1] = 12 h, 1 µM, compound concentration 1 uM, replicate 1
[2] = 12 h, 1 µM, compound concentration 1 uM, replicate 2
[3] = 12 h, 10 µM, compound concentration 10 uM, replicate 1
[4] = 12 h, 10 µM, compound concentration 10 uM, replicate 2
[5] = 24 h, 1 µM, compound concentration 1 uM, replicate 1
[6] = 24 h, 1 µM, compound concentration 1 uM, replicate 2
[7] = 24 h, 10 µM, compound concentration 10 uM, replicate 1
[8] = 24 h, 10 µM, compound concentration 10 uM, replicate 2
[9] = 48 h, 1 µM, compound concentration 1 uM, replicate 1
[10] = 48 h, 1 µM, compound concentration 1 uM, replicate 2
[11] = 48 h, 10 µM, compound concentration 10 uM, replicate 1
[12] = 48 h, 10 µM, compound concentration 10 uM, replicate 2

SMILES: Cl.N=C(N)NC(=O)Cc1c(Cl)cccc1Cl [GUANFACINE HYDROCHLORIDE]
- Population Apoptotic (%) [1]: 44%
- Population Fragmented Nuclei (%) [1]: 20%
- Population Healthy Nuclei (%) [1]: 62%
- Population Hoechst High Intensity Objects (%) [1]: 2%
- Population Membrane Permeable-Phenotype (%) [1]: 0%
- Population Mitochondria Different-Phenotype (%) [1]: 4%
- Population Mitotic Cells (%) [1]: 55%
- Population Normal (%) [1]: 97%
- Population Pyknosed Nuclei (%) [1]: 16%
- Population Tubulin-Different-Phenotype (%) [1]: 32%
- Total Cell Count [1]: 167
- Population Apoptotic (%) [2]: 28%
- Population Fragmented Nuclei (%) [2]: 23%
- Population Healthy Nuclei (%) [2]: 45%
- Population Membrane Permeable-Phenotype (%) [2]: 3%
- Population Mitochondria Different-Phenotype (%) [2]: 7%
- Population Mitotic Cells (%) [2]: 71%
- Population Pyknosed Nuclei (%) [2]: 31%
- Population Tubulin-Different-Phenotype (%) [2]: 46%
- Total Cell Count [2]: 149
- Population Apoptotic (%) [3]: 66%
- Population Fragmented Nuclei (%) [3]: 16%
- Population Healthy Nuclei (%) [3]: 68%
- Population Hoechst High Intensity Objects (%) [3]: 0%
- Population Membrane Permeable-Phenotype (%) [3]: 1%
- Population Mitochondria Different-Phenotype (%) [3]: 5%
- Population Mitotic Cells (%) [3]: 33%
- Population Normal (%) [3]: 99%
- Population Pyknosed Nuclei (%) [3]: 15%
- Population Tubulin-Different-Phenotype (%) [3]: 24%
- Total Cell Count [3]: 139
- Population Apoptotic (%) [4]: 35%
- Population Fragmented Nuclei (%) [4]: 22%
- Population Healthy Nuclei (%) [4]: 47%
- Population Hoechst High Intensity Objects (%) [4]: 10%
- Population Membrane Permeable-Phenotype (%) [4]: 5%
- Population Mitotic Cells (%) [4]: 64%
- Population Normal (%) [4]: 89%
- Population Pyknosed Nuclei (%) [4]: 29%
- Population Tubulin-Different-Phenotype (%) [4]: 46%
- Total Cell Count [4]: 127
- Population Apoptotic (%) [5]: 58%
- Population Fragmented Nuclei (%) [5]: 22%
- Population Healthy Nuclei (%) [5]: 62%
- Population Hoechst High Intensity Objects (%) [5]: 1%
- Population Membrane Permeable-Phenotype (%) [5]: 0%
- Population Mitochondria Different-Phenotype (%) [5]: 5%
- Population Mitotic Cells (%) [5]: 41%
- Population Normal (%) [5]: 98%
- Population Pyknosed Nuclei (%) [5]: 14%
- Population Tubulin-Different-Phenotype (%) [5]: 26%
- Total Cell Count [5]: 169
- Population Apoptotic (%) [6]: 45%
- Population Fragmented Nuclei (%) [6]: 23%
- Population Healthy Nuclei (%) [6]: 46%
- Population Hoechst High Intensity Objects (%) [6]: 6%
- Population Membrane Permeable-Phenotype (%) [6]: 12%
- Population Mitochondria Different-Phenotype (%) [6]: 8%
- Population Mitotic Cells (%) [6]: 54%
- Population Normal (%) [6]: 93%
- Population Pyknosed Nuclei (%) [6]: 30%
- Population Tubulin-Different-Phenotype (%) [6]: 50%
- Total Cell Count [6]: 130
- Population Apoptotic (%) [7]: 63%
- Population Fragmented Nuclei (%) [7]: 17%
- Population Healthy Nuclei (%) [7]: 68%
- Population Hoechst High Intensity Objects (%) [7]: 1%
- Population Membrane Permeable-Phenotype (%) [7]: 0%
- Population Mitochondria Different-Phenotype (%) [7]: 4%
- Population Mitotic Cells (%) [7]: 36%
- Population Normal (%) [7]: 98%
- Population Pyknosed Nuclei (%) [7]: 14%
- Population Tubulin-Different-Phenotype (%) [7]: 19%
- Total Cell Count [7]: 137
- Population Apoptotic (%) [8]: 25%
- Population Fragmented Nuclei (%) [8]: 26%
- Population Healthy Nuclei (%) [8]: 55%
- Population Hoechst High Intensity Objects (%) [8]: 4%
- Population Membrane Permeable-Phenotype (%) [8]: 13%
- Population Mitochondria Different-Phenotype (%) [8]: 3%
- Population Mitotic Cells (%) [8]: 75%
- Population Normal (%) [8]: 95%
- Population Pyknosed Nuclei (%) [8]: 18%
- Population Tubulin-Different-Phenotype (%) [8]: 58%
- Total Cell Count [8]: 114
- Population Apoptotic (%) [9]: 61%
- Population Fragmented Nuclei (%) [9]: 25%
- Population Healthy Nuclei (%) [9]: 63%
- Population Hoechst High Intensity Objects (%) [9]: 1%
- Population Membrane Permeable-Phenotype (%) [9]: 0%
- Population Mitochondria Different-Phenotype (%) [9]: 6%
- Population Mitotic Cells (%) [9]: 38%
- Population Normal (%) [9]: 98%
- Population Pyknosed Nuclei (%) [9]: 11%
- Population Tubulin-Different-Phenotype (%) [9]: 32%
- Total Cell Count [9]: 162
- Population Apoptotic (%) [10]: 50%
- Population Fragmented Nuclei (%) [10]: 33%
- Population Healthy Nuclei (%) [10]: 45%
- Population Hoechst High Intensity Objects (%) [10]: 3%
- Population Membrane Permeable-Phenotype (%) [10]: 4%
- Population Mitochondria Different-Phenotype (%) [10]: 11%
- Population Mitotic Cells (%) [10]: 50%
- Population Normal (%) [10]: 96%
- Population Pyknosed Nuclei (%) [10]: 21%
- Population Tubulin-Different-Phenotype (%) [10]: 57%
- Total Cell Count [10]: 145
- Population Apoptotic (%) [11]: 66%
- Population Fragmented Nuclei (%) [11]: 22%
- Population Healthy Nuclei (%) [11]: 67%
- Population Hoechst High Intensity Objects (%) [11]: 1%
- Population Membrane Permeable-Phenotype (%) [11]: 1%
- Population Mitochondria Different-Phenotype (%) [11]: 6%
- Population Mitotic Cells (%) [11]: 33%
- Population Normal (%) [11]: 98%
- Population Pyknosed Nuclei (%) [11]: 10%
- Population Tubulin-Different-Phenotype (%) [11]: 24%
- Total Cell Count [11]: 142
- Population Apoptotic (%) [12]: 45%
- Population Fragmented Nuclei (%) [12]: 39%
- Population Healthy Nuclei (%) [12]: 41%
- Population Hoechst High Intensity Objects (%) [12]: 6%
- Population Membrane Permeable-Phenotype (%) [12]: 8%
- Population Mitochondria Different-Phenotype (%) [12]: 2%
- Population Mitotic Cells (%) [12]: 54%
- Population Normal (%) [12]: 93%
- Population Pyknosed Nuclei (%) [12]: 19%
- Population Tubulin-Different-Phenotype (%) [12]: 67%
- Total Cell Count [12]: 120
